In ChEMBL document CHEMBL4251668, “Herbicidins from Streptomyces sp. CB01388 Showing Anti- Cryptosporidium Activity” (J Nat Prod, 2018):

Columns and labels:
Cryptosporidium parvum [1] = experiment: Antiparasitic activity against Cryptosporidium parvum SPL infected in human HCT8 cells incubated for 48 hrs by FITC/DAPI staining based fluorescence assay; assay type: functional, organism-based; details: HCT-8, 48 h
Outline: (§1)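 HCT-8 cells seeded at 2750 cells/well and dosed 24 h later with pure compounds (11-point 1:3 serial dilution, final top 25 μM), then infected with excysted oocysts at 3125 oocysts/well. Incubated 48 h at 37 °C, 5% CO2, then fixed in 4% paraformaldehyde. Parasites stained with FITC-Vicia villosa lectin and host nuclei with DAPI, imaged at 10×. Parasite spot counts and host nuclei counts taken relative to DMSO-treated wells.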

HCT-8 = experiment: Cytotoxicity against human HCT8 cells; assay type: cell-based; outline: as §1
Cryptosporidium parvum [2] = experiment: Antiparasitic activity against Cryptosporidium parvum BGF infected in human HCT8 cells incubated for 48 hrs by FITC/DAPI staining based fluorescence assay; assay type: functional, organism-based; details: HCT-8, 48 h; outline: as §1
[3] = Cytotoxicity against human HEK293T cells assessed as decrease in cell viability after 72 hrs by CellTiter-Glo reagent based luminescence assay; parameters: species or system HEK-293T
Outline: (§2)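 Compounds prespotted as a 1:3 dilution series, top 40 μM. Cells seeded at 375 cells/well for HEK293T and 700 cells/well for HepG2, then incubated 72 h at 37 °C, 5% CO2. Viability read as CellTiter-Glo luminescence, normalized to DMSO- and puromycin-treated wells. CC50 obtained from a four-parameter nonlinear regression fit.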

[4] = Cytotoxicity against human HepG2 cells assessed as decrease in cell viability after 72 hrs by CellTiter-Glo reagent based luminescence assay; outline: as §2

EC50 (Cryptosporidium parvum [1]) [nM]	EC50 (Cryptosporidium parvum [2]) [nM]	SMILES	EC50 (HCT-8) [µM]	CC50 at 72 h [3] [µM]	CC50 at 72 h [4] [µM]
600	550	COc1ccc(C[C@H](N)C(=O)N[C@H]2[C@@H](O)[C@H](n3cnc4c(N(C)C)ncnc43)O[C@@H]2CO)cc1 [PUROMYCIN]	6.1 to 7	0.42	0.83
2700	2800	C/C=C(\C)C(=O)O[C@H]1[C@H](O)[C@@H](C(=O)OC)O[C@@H]2C[C@H]3O[C@@H](n4cnc5c(N)ncnc54)[C@H](O)[C@H]3O[C@]21O	> 25	> 40	> 40
16000	21000	C/C=C(\CO)C(=O)O[C@H]1[C@H](O)[C@@H](C(=O)OC)O[C@@H]2C[C@H]3O[C@@H](n4cnc5c(N)ncnc54)[C@H](OC)[C@H]3O[C@]21O	> 25	> 40	> 40
5	9.6	O=c1[nH]c(=O)n([C@H]2C[C@H](O)[C@@H](CO)O2)cc1F [FLOXURIDINE]	0.015 to 0.038	0.0084	0.0076
170	150	C/C=C(\CO)C(=O)O[C@@H]1[C@@H](C(=O)OC)O[C@@H]2C[C@H]3O[C@@H](n4cnc5c(N)ncnc54)[C@H](OC)[C@H]3O[C@@]2(O)[C@@H]1O	0.14 to 0.18	> 40	24
24000	18000	COC(=O)[C@H]1O[C@@H]2C[C@H]3O[C@@H](n4cnc5c(N)ncnc54)[C@H](O)[C@H]3O[C@@]2(O)[C@@H](O)[C@@H]1O	> 25	> 40	> 40

SMILES	EC50 (Cryptosporidium parvum [1]) [nM]	EC50 (Cryptosporidium parvum [2]) [nM]	EC50 (HCT-8) [µM]	CC50 at 72 h [3] [µM]	CC50 at 72 h [4] [µM]
COC(=O)[C@H]1O[C@@H]2C[C@H]3O[C@@H](n4cnc5c(N)ncnc54)[C@H](OC)[C@H]3O[C@@]2(O)[C@H](O)[C@@H]1O	> 25000	> 25000	> 25	> 40	> 40
COC(=O)[C@H]1O[C@@H]2C[C@H]3O[C@@H](n4cnc5c(N)ncnc54)[C@H](OC)[C@H]3O[C@@]2(O)[C@@H](O)[C@@H]1O	11000	8800	> 25	> 40	> 40
CC(=O)Oc1ccccc1C(=O)Nc1ncc([N+](=O)[O-])s1 [NITAZOXANIDE]	2300	2900	> 25	> 40	> 40
